In ChEMBL document CHEMBL4052591, “Evaluation of Jatrophane Esters from Euphorbia spp. as Modulators of Candida albicans Multidrug Transporters” (2017):
Converted amounts (≈) assume the structure as drawn.

How the values were obtained:
[1] = test system: Saccharomyces cerevisiae; test: Antifungal activity against Saccharomyces cerevisiae AD over-expressing Candida albicans MDR1 transporter after 48 hrs; format: functional
Summary of the method: (§1)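 S. cerevisiae AD1-8u− derivative overexpressing the transporter, grown in YEPD at 30 °C. Cells (10^4) incubated 48 h at 30 °C with a range of inhibitor concentrations […]; growth read as OD600. Growth without inhibitor taken as 100%; MIC80 is the concentration decreasing growth by 80%. Means ± SD of three independent experiments.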

[2] = test system: Candida albicans; test: Inhibition of Candida albicans MDR1 expressed in Saccharomyces cerevisiae AD assessed as ratio of MIC80 of fluconazole in combinantion with compound to MIC80 of fluconazole alone for Saccharomyces cerevisiae AD by checkerboard method
Summary of the method: (§2)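 CLSI checkerboard in YEPD: 10^4 cells per well, grown 48 h at 30 °C, OD read. Fluconazole 0.15−800 μM was crossed with inhibitor 0.15−800 μM. Run on control AD1-8u− and on strains overexpressing CaCdr1p or CaMdr1p. FIC of each agent = MIC in combination / MIC alone; FICI = sum of both FICs.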

[3] = test system: Saccharomyces cerevisiae; test: Antifungal activity against Saccharomyces cerevisiae AD over-expressing Candida albicans CDR1 transporter after 48 hrs; format: functional; summary of the method: as §1
[4] = test system: Candida albicans; test: Inhibition of Candida albicans CDR1 expressed in Saccharomyces cerevisiae AD assessed as potentiation of fluconazole-induced antifungal activity against Saccharomyces cerevisiae AD by checkerboard method; summary of the method: as §2
[5] = test system: Candida albicans; test: Inhibition of Candida albicans CDR1 transporter expressed in Saccharomyces cerevisiae AD cells assessed as nile red accumulation at 70 uM after 30 mins by flow cytometric analysis relative to control; format: cell-based; parameters: Activity: scale not given: the % may be the effect or the level left
Summary of the method: (§3)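 S. cerevisiae AD strains overexpressing CaCdr1p (AD-CDR1) or CaMdr1p (AD-MDR1) were grown at 30 °C from OD600 0.1 to 0.25. They were resuspended as a 5% suspension in YEPD:water 1:2. Nile Red (7 μM final) was given ± inhibitor (70 μM) for 30 min at 30 °C. Accumulation was read by flow cytometry on 10 000 cells. Means ± SD, three independent experiments.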

[6] = test system: Candida albicans; test: Inhibition of Candida albicans MDR1 transporter expressed in Saccharomyces cerevisiae AD cells assessed as nile red dye accumulation at 70 uM after 30 mins by flow cytometric analysis relative to control; format: cell-based; parameters: Activity: scale not given: the % may be the effect or the level left; summary of the method: as §3
[7] = test system: Candida albicans; test: Inhibition of Candida albicans MDR1 expressed in Saccharomyces cerevisiae AD assessed as ratio of MIC80 of compound in combinantion with fluconazole to MIC80 of compound alone for Saccharomyces cerevisiae AD by checkerboard method; summary of the method: as §2
[8] = test system: Saccharomyces cerevisiae; test: Potentiation of fluconazole-induced antifungal activity against Saccharomyces cerevisiae AD1-8u(-) assessed as ratio of MIC80 of compound in combinantion with fluconazole to MIC80 of compound alone by checkerboard method; format: functional; summary of the method: as §2
[9] = test system: Saccharomyces cerevisiae; test: Antifungal activity against Saccharomyces cerevisiae AD1-8u(-) after 48 hrs; format: functional
Summary of the method: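 Growth inhibition of transporter-deleted control S. cerevisiae AD1-8u− over […]; 10^4 cells grown in YEPD for 48 h at 30 °C. OD600 was read and growth without inhibitor was set as 100%. MIC80 is the concentration cutting growth by 80%. Means ± SD from three independent experiments.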

[10] = test system: Saccharomyces cerevisiae; test: Resistance index, ratio of MIC80 for Saccharomyces cerevisiae AD over-expressing Candida albicans MDR1 to MIC80 for Saccharomyces cerevisiae AD1-8u(-); format: functional
Summary of the method: (§4)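 MIC80 of the transporter-overexpressing strain and the AD1-8u− control strain each measured after 48 h growth at 30 °C over 0.15−80 μM inhibitor, read by OD600. MIC80 is the concentration cutting growth by 80% versus the no-inhibitor control. Resistance index = overexpressing-strain MIC80 divided by control-strain MIC80.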

[11] = test system: Saccharomyces cerevisiae; test: Potentiation of fluconazole-induced antifungal activity against Saccharomyces cerevisiae AD1-8u(-) assessed as as ratio of MIC80 of fluconazole in combinantion with compound to MIC80 of fluconazole alone by checkerboard method; format: functional; summary of the method: as §2
[12] = test system: Candida albicans; test: Inhibition of Candida albicans CDR1 expressed in Saccharomyces cerevisiae AD assessed as ratio of MIC80 of fluconazole in combinantion with compound to MIC80 of fluconazole alone for Saccharomyces cerevisiae AD by checkerboard method; summary of the method: as §2
[13] = test system: Candida albicans; test: Inhibition of Candida albicans MDR1 expressed in Saccharomyces cerevisiae AD assessed as potentiation of fluconazole-induced antifungal activity against Saccharomyces cerevisiae AD by checkerboard method; summary of the method: as §2
[14] = test system: Saccharomyces cerevisiae; test: Potentiation of fluconazole-induced antifungal activity against Saccharomyces cerevisiae AD1-8u(-) by checkerboard method; format: functional; summary of the method: as §2
[15] = test system: Candida albicans; test: Inhibition of Candida albicans CDR1 expressed in Saccharomyces cerevisiae AD assessed as ratio of MIC80 of compound in combinantion with fluconazole to MIC80 of compound alone for Saccharomyces cerevisiae AD by checkerboard method; summary of the method: as §2
[16] = test system: Saccharomyces cerevisiae; test: Resistance index, ratio of MIC80 for Saccharomyces cerevisiae AD over-expressing Candida albicans CDR1 to MIC80 for Saccharomyces cerevisiae AD1-8u(-); format: functional; summary of the method: as §4

| Structure (SMILES) | MIC80 [1] [µM] | Ratio [2] | MIC80 [3] [µM] | fractional inhibitory concentration index (FICI) [4] | Activity [5] [%] | Activity [6] [%] | Ratio [7] | Ratio [8] | MIC80 [9] [µM] | Ratio [10] | Ratio [11] | Ratio [12] | fractional inhibitory concentration index (FICI) [13] | fractional inhibitory concentration index (FICI) [14] | Ratio [15] | Ratio [16] |
| --- | --- | --- | --- | --- | --- | --- | --- | --- | --- | --- | --- | --- | --- | --- | --- | --- |
| C=C1[C@@H](OC(=O)C(C)CC)[C@H]2[C@@H](O)[C@](C)(OC(C)=O)C[C@]2(O)C(=O)[C@@H](C)/C=C/C(C)(C)[C@H](OC(C)=O)[C@H](OC(C)=O)[C@H]1OC(=O)c1ccccc1 (some centres not stated) | 629 (≈ 450 µg/mL) | 1 | 681 (≈ 487 µg/mL) | 1.5 | 64 | 65 | 1 | 1 | 719 (≈ 514 µg/mL) | 0.87 | 1 | 1 | 2 | 2 | 0.5 | 0.9 |
| C=C1[C@@H](OC(C)=O)[C@H]2[C@@H](OC(=O)COC(=O)c3ccccc3)[C@](C)(OC(C)=O)C[C@]2(O)C(=O)[C@@H](C)/C=C/C(C)(C)[C@H](OC(C)=O)[C@H](OC(C)=O)[C@H]1OC(=O)C(C)C | 411 (≈ 329 µg/mL) | 1 | 416 (≈ 333 µg/mL) | 1.2 | 92 | – | 1 | 1 | 324 (≈ 259 µg/mL) | 1.2 | 1 | 0.2 | 2 | 2 | 1 | 1.2 |
| C=C1[C@@H](OC(C)=O)[C@H]2[C@@H](OC(=O)c3ccccc3)[C@@H](C)C[C@]2(O)[C@H](O)[C@H](C)/C=C/C(C)(C)C(=O)[C@H](OC(=O)C(C)C)[C@H]1OC(C)=O | 679 (≈ 436 µg/mL) | 1 | 710 (≈ 456 µg/mL) | 2 | – | 74 | 1 | 1 | 792 (≈ 509 µg/mL) | 0.85 | 1 | 1 | 2 | 2 | 1 | 0.9 |
| CC(=O)O[C@H]1[C@@H](OC(C)=O)C(C)(C)/C=C/[C@@](C)(O)C(=O)[C@@]2(O)C[C@@](C)(OC(C)=O)[C@H](OC(C)=O)[C@@H]2[C@H]2OC(=O)CC[C@@]2(OC(C)=O)[C@@H]1OC(=O)C(C)C | 691 (≈ 522 µg/mL) | 0.5 | 711 (≈ 537 µg/mL) | 2 | 85 | 79 | 0.5 | 1 | 682 (≈ 515 µg/mL) | 1.01 | 1 | 1 | 1 | 2 | 1 | 1.04 |
